This note sets out measurements from ChEMBL document CHEMBL4339200, “Structure-based Discovery of Phenyl (3-Phenylpyrrolidin-3-yl)sulfones as Selective, Orally Active RORγt Inverse Agonists” (ACS Med Chem Lett, 2019).

For data set [1], the target named is T1, Nuclear receptor subfamily 1 group I member 2 (Homo sapiens, UniProt O75469).
T1 sequence (O75469 whole entry): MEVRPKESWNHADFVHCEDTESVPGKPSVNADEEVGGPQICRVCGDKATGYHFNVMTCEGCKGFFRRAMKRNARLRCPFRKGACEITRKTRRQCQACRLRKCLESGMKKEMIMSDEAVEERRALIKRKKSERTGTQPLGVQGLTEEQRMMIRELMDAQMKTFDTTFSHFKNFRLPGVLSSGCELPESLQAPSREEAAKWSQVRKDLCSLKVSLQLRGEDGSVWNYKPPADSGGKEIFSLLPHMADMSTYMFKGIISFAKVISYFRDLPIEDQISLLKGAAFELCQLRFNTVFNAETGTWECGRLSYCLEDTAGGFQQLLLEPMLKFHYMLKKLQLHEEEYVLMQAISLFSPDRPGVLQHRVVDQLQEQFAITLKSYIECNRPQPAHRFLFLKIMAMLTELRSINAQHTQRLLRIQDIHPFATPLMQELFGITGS
In words: Transactivation of PXR in human HepG2 cells. The data set is classed as ADME, cell-based.

Data set [2] concerns the target T2, Oxysterols receptor LXR-alpha (Homo sapiens, UniProt Q13133).
T2 sequence (Q13133 whole entry): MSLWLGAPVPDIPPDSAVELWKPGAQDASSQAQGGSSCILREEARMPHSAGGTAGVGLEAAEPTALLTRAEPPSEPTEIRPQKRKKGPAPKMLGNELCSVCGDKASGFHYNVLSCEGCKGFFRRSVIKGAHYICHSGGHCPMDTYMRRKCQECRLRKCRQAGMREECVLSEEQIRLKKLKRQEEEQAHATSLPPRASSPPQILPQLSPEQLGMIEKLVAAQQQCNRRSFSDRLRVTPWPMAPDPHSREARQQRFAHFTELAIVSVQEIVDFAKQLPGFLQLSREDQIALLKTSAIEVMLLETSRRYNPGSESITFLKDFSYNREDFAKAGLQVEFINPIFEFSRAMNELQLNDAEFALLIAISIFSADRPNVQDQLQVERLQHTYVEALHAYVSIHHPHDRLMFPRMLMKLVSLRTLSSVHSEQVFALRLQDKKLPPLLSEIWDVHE
In words: Agonist activity at LXRalpha (unknown origin) expressed in African green monkey CV1 cells. The data set is classed as cell-based.

The nature of data set [3]: Stability in mouse liver microsomes assessed as parent compound remaining after 10 mins. The data set is classed as ADME, Microsome. Particulars: read-out: Stability. A digest of the protocol:
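Rough stability screen: compound incubated with mouse liver microsomes for 10 min, reported as percentage of parent remaining.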
On the technique in general: Liver microsomes are vesicles of endoplasmic reticulum, rich in cytochrome P450 enzymes.

The target of data set [4] is T3, Cytochrome P450 1A2 (Homo sapiens, UniProt P05177).
T3 sequence (P05177 whole entry): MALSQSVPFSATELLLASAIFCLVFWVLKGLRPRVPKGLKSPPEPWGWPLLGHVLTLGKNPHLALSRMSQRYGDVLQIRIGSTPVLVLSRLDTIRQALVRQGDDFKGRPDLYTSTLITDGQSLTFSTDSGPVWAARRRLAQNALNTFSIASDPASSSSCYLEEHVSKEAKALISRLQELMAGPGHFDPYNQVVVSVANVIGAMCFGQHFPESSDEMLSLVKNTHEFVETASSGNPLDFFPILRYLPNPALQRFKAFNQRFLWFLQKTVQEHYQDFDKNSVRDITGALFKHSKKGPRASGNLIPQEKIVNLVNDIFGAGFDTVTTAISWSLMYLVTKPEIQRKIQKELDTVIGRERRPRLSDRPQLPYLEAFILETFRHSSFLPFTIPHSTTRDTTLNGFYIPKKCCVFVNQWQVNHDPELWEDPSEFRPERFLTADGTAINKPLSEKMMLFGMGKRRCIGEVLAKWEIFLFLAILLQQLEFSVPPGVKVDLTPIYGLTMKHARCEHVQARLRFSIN
In words: Inhibition of CYP1A2 (unknown origin). The data set is classed as ADME.

The target of data set [5] is Cytochrome P450 3A4 (Homo sapiens, UniProt P08684). In words: Inhibition of CYP3A4 (unknown origin). The data set is classed as ADME.
Data set [6] is described as follows: Clearance in Balb/c mouse at 2 mg/kg, iv. The data set is classed as ADME, organism-based. As to conditions: in vivo. A digest of the protocol:
(§1)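 Balb/c mice given a single intravenous dose of 2 mg/kg or an oral dose of 10 mg/kg. Plasma exposure was followed to derive Cmax, Tmax, AUC, t1/2, clearance, Vss and oral bioavailability (F).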

The nature of data set [7]: Tmax in Balb/c mouse at 10 mg/kg, po. The data set is classed as ADME, organism-based. Particulars: in vivo. A digest of the protocol: as §1
Data set [8] is described as follows: Oral bioavailability in Balb/c mouse at 10 mg/kg. The data set is classed as ADME, organism-based. Particulars: in vivo. A digest of the protocol: as §1
Data set [9] relates to Mus musculus. In words: Inhibition of IL2/IL23-induced IL17F production in C57BL/6 mouse at 15 mg/kg, po bid treated 30 mins prior to 24 hrs IL2 challenge followed by IL2/IL23 addition at 0,7 and 23 hrs measured after 7 hrs post last IL2/IL23 challenge relative to control. The data set is classed as functional. Particulars: C57BL/6, po. A digest of the protocol:
(§2)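 Naive mice were challenged three times with IL-2 plus IL-23 (first at 0 and 7 h) and dosed orally bid at 5, 15 or 50 mg/kg. Serum cytokines were measured 7 h after the final IL-2/IL-23 administration. An anti-IL-23 antibody served as positive control.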

The subject of data set [10] is Mus musculus. In words: Inhibition of IL2/IL23-induced IL17F production in C57BL/6 mouse at 50 mg/kg, po bid treated 30 mins prior to 24 hrs IL2 challenge followed by IL2/IL23 addition at 0,7 and 23 hrs measured after 7 hrs post last IL2/IL23 challenge relative to control. Particulars: C57BL/6, po. The data set is classed as functional. The method in brief:
as §2

Data set [11] deals with Mus musculus. Nature of the data set: Inhibition of IL2/IL23-induced IL17A production in po bid dosed C57BL/6 mouse treated 30 mins prior to 24 hrs IL2 challenge followed by IL2/IL23 addition at 0,7 and 23 hrs measured after 7 hrs post last IL2/IL23 challenge. The data set is classed as functional, organism-based. A digest of the protocol: as §2
The subject of data set [12] is Mus musculus. In words: Inhibition of IL2/IL23-induced IL22 production in po bid dosed C57BL/6 mouse treated 30 mins prior to 24 hrs IL2 challenge followed by IL2/IL23 addition at 0,7 and 23 hrs measured after 7 hrs post last IL2/IL23 challenge. The data set is classed as functional, organism-based. The method in brief: as §2
For data set [13], the system named is Mus musculus. Nature of the data set: Inhibition of IL2/IL23-induced IL6 production in po bid dosed C57BL/6 mouse treated 30 mins prior to 24 hrs IL2 challenge followed by IL2/IL23 addition at 0,7 and 23 hrs measured after 7 hrs post last IL2/IL23 challenge. The data set is classed as functional, organism-based. A digest of the protocol: as §2

Sequence of Cytochrome P450 3A4 (P08684 whole entry): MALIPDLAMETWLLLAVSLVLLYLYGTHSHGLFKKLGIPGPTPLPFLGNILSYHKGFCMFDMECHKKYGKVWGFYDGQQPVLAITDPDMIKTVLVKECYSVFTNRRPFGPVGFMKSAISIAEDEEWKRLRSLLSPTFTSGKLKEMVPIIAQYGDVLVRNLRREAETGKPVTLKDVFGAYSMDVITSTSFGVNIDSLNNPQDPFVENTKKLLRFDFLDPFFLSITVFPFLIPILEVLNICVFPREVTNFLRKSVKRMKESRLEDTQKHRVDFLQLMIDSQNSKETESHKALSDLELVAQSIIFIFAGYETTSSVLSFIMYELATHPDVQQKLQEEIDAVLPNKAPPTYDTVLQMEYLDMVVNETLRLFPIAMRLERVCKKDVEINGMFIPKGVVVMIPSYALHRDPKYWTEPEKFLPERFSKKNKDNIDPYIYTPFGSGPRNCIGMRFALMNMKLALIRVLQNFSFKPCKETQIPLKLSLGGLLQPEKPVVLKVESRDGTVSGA

For orientation: EC50 means the midpoint of the concentration-response curve. For orientation: IC50 means the concentration that inhibits the measured activity by half. For orientation: clearance means the volume of plasma or blood freed of the substance per unit of time. The term Tmax denotes the time from dosing to the highest level. By bioavailability is commonly meant dose-corrected exposure relative to a reference, in per cent. The term inhibition in vivo denotes the drop in the measured response relative to a control, in per cent. In the case of `O=C(O)[C@H]1CC[C@H](C(=O)N2CC[C@](c3ccc(C(F)(C(F)(F)F)C(F)(F)F)cc3)(S(=O)(=O)c3ccc(F)cc3)C2)CC1`, the EC50 is > 50 µM in [1] and > 7.5 µM in [2]. Moreover, the remaining at 10 min in data set [3] came to 86%. The IC50 in data set [4] and in [5] was > 20 µM throughout. In addition, the clearance in data set [6] amounted to 7.2 mL/min/kg. For the same compound, the Tmax in data set [7] worked out at 2 h. Further, in [8], the bioavailability turned out to be 99%. The compound further showed an inhibition in vivo at 15 mg/kg in data set [9] of 77%. In data set [10], this compound returned an inhibition in vivo at 50 mg/kg of 98%. Also, the inhibition entry in [11], in data set [12] and in data set [13] was “Dose-dependent effect” in each case.
